In ChEMBL document CHEMBL3616442, “Unconventional Knoevenagel-type indoles: Synthesis and cell-based studies for the identification of pro-apoptotic agents” (Eur J Med Chem, 2015):
Activity calls are given as the source filed them. The calls are words filed in the database; no cut-off is given here.

Assays:
HL-60 [1] = test: Antiproliferative activity against human HL60 cells after 3 days incubation by alamar blue method; assay type: functional
Procedure, shortened: (§1)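 HL-60 and K562 grown in RPMI 1640, MCF-7 in DMEM, each with 10% FCS, penicillin G and streptomycin. Seeded at 4x10⁴ (HL-60, K562) or 2x10⁴ (MCF-7) cells per well with serial compound dilutions, incubated 3 days at 37 °C. Alamar blue added for 3 h at 37 °C in the dark, fluorescence read at ex 544/em 590 nm. IC50 versus untreated controls by linear regression.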

HL-60 [2] = test: Induction of cell cycle arrest in human HL60 cells assessed as accumulation at G2/M phase after 18 hrs by propidium iodide staining based flow cytometric analysis; assay type: functional
Procedure, shortened: (§2)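 Propidium iodide/RNase A flow cytometry of ethanol-fixed cells, 10,000 gated events at 488 nm; G2/M fraction measured after 18 h treatment (HL-60, MCF-7) or 24 h (K562); mean ± S.E.M. of three independent experiments.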

HL-60 [3] = test: Induction of apoptosis in human HL60 cells by propidium iodide staining based flow cytometric analysis; assay type: functional; settings: TDE = time-dependent effect
Procedure, shortened: (§3)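 After treatment, cells harvested, fixed in ice-cold 70% ethanol at 4 °C, stained 30 min at 37 °C in the dark with 100 µg/mL propidium iodide plus 10 µg/mL RNase A; 10,000 gated cells analysed at 488 nm with debris excluded; apoptosis followed over time; mean ± S.E.M. of three independent experiments run in triplicate.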

MT4 = test: Antiproliferative activity against human MT4 cells after 96 hrs by MTT assay; assay type: functional, cell-based; settings: MT4, 96 h
Procedure, shortened: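 Exponentially growing MT-4 cells (CD4+ human T-cells carrying integrated HTLV-1 genome), seeded at 1×10^5 cells/mL in RPMI-1640 with 10% FCS and antibiotics. Serial dilutions of compound (DMSO stock 100 mM, diluted in medium), 37 °C, 5% CO₂, 96 h. Viability read by MTT. 50% inhibition versus untreated controls by linear regression. Mean ± SD of three independent determinations.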

K562 [4] = test: Induction of apoptosis in human K562 cells by propidium iodide staining based flow cytometric analysis; assay type: functional; procedure, shortened: as §3
MCF7 [5] = test: Induction of cell cycle arrest in human MCF7 cells assessed as accumulation at G2/M phase after 18 hrs by propidium iodide staining based flow cytometric analysis; assay type: functional; procedure, shortened: as §2
MCF7 [6] = test: Induction of apoptosis in human MCF7 cells by propidium iodide staining based flow cytometric analysis; assay type: functional; procedure, shortened: as §3
Tubulin (Homo sapiens) = Tubulin (Homo sapiens) (UniProt P68371+Q9H4B7+P0DPH7+P68366+Q13509+Q71U36+P04350+Q3ZCM7+P07437+P68363+Q9BQE3+Q6PEY2+Q13885+Q9BVA1+Q9BUF5); test: Induction of Tubulin depolymerization in human MCF7 cells by immunofluorescence analysis; assay type: cell-based
Procedure, shortened: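 MCF-7 cells grown and treated on chamber slides, fixed in ice-cold 100% methanol, washed in PBS with 0.1% Triton X-100, blocked 30 min in 5% BSA, then mouse anti-tubulin for 1 h and Alexa 488 secondary for 1 h; DNA counterstained with 0.2 μg/mL propidium iodide for 2 min. Paclitaxel and PBOX-15 served as tubulin controls.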

K562 [7] = test: Induction of cell cycle arrest in human K562 cells assessed as accumulation at G2/M phase after 24 hrs by propidium iodide staining based flow cytometric analysis; assay type: functional; procedure, shortened: as §2
MCF7 [8] = test: Antiproliferative activity against human MCF7 cells after 3 days incubation by alamar blue method; assay type: functional; procedure, shortened: as §1
Nucleic Acid = test: Induction of DNA intercalation of plasmid pQE30 DNA at 0.01 to 1 mM by electrophoretic mobility assay; assay type: nucleic-acid assay; settings: Escherichia coli
Procedure, shortened: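 Compound dissolved in methanol and incubated with double-strand plasmid pQE-30 DNA for 10 min at 37 °C; gel loading buffer added and samples run on 0.7% agarose to separate closed circular and supercoiled forms.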

K562 [9] = test: Antiproliferative activity against human K562 cells after 3 days incubation by alamar blue method; assay type: functional; procedure, shortened: as §1

CS(=O)(=O)/C(C#N)=C/c1c(-c2ccccc2)[nH]c2ccccc12
Activity (HL-60 [1]): Dose-dependent effect | GI50 (HL-60 [1]; HL-60, 72 h): 1320 nM | Activity (HL-60 [2]): 39.7% | Activity (HL-60 [3]): tde | EC50 (MT4): 300 nM | Activity (K562 [4]): 47.5% | Activity (K562 [4]; TDE = time-dependent effect): tde | Activity (MCF7 [5]): 41.3% | Activity (MCF7 [6]): 28.4% | Activity (MCF7 [6]; TDE = time-dependent effect): tde | Activity (Tubulin (Homo sapiens)): Active | Activity (K562 [7]): 46.8% | Activity (MCF7 [8]): Dose-dependent effect | GI50 (MCF7 [8]; MCF7, 72 h): > 10 µM | Activity (Nucleic Acid): inactive | Activity (K562 [9]): Dose-dependent effect | GI50 (K562 [9]; K562, 72 h): > 10 µM
